Measurements published in ChEMBL document CHEMBL1154430, “Synthesis, characterization and pharmacological evaluation of amide prodrugs of ketorolac” (Eur J Med Chem, 2008).

Assays:
[1] = Solubility in water; assay type: physicochemical; settings: buffer
[2] = Solubility in 1.0N HCl; assay type: physicochemical; settings: buffer
[3] = Chloroform-PBS partition coefficient, log K at pH 7.4; assay type: physicochemical
[4] = Chloroform-acidic buffer partition coefficient, log K at pH 1.4; assay type: physicochemical
[5] = Protein binding in plasma in pH 7.4 at 20 ug/ml by spectrophotometry; assay type: ADME, cell-free; settings: read-out: PB (converted)
Summary of the method: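 Prodrug solution in PBS pH 7.4. Membrane washed with distilled water, then with pH 7.4 buffer, before use. Withdrawn samples diluted with 1 mL phosphate buffer and prodrug concentration measured spectrophotometrically.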

[6] = Metabolic stability in stimulated intestinal fluid assessed as half life at 10 mg by HPLC; assay type: ADME; settings: simulated intestinal fluid
Summary of the method: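 10 mg in 2 mL acetonitrile added to 88 mL SIF (pH 7.4). Aliquots chilled in freezing mixture to arrest hydrolysis, vortexed 5 min and centrifuged 5 min. Supernatant analysed on C18 reversed-phase HPLC (acetonitrile:water 50:50), UV at 247 nm.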

[7] = Metabolic stability in human plasma assessed as half life at 10 mg by HPLC; assay type: ADME, cell-free
Summary of the method: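 10 mg in 2 mL acetonitrile added to 88 mL 80% human plasma (80:20 plasma:phosphate buffer pH 7.4) at 37 ± 0.5 °C. Samples taken at 10, 20, 30, 40, 50 and 60 min and chilled in freezing mixture to stop hydrolysis. Then vortexed 5 min, centrifuged, and supernatant run on C18 reversed-phase HPLC (acetonitrile:water 50:50), UV at 247 nm.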

[8] = system: Rattus norvegicus; experiment: Antiinflammatory activity against carrageenan-induced paw edema in po dosed Wistar rat at dose equivalent to 2.5 mg/kg ketorolac after 2 hrs; assay type: functional
Summary of the method: (§1)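 Wistar albino rats, 100–200 g, seven groups of three including control and standard. Initial right hind paw volume measured by plethysmometer before dosing. Oral dose in 1% CMC suspension, prodrugs equivalent to 2.5 mg/kg ketorolac. Anti-inflammatory activity reported as percentage at 2 and 6 h after administration.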

[9] = system: Rattus norvegicus; experiment: Antiinflammatory activity against carrageenan-induced paw edema in po dosed Wistar rat at dose equivalent to 2.5 mg/kg ketorolac after 6 hrs; assay type: functional; summary of the method: as §1
[10] = system: Rattus norvegicus; experiment: Analgesic activity in po dosed Wistar rat […] assessed as reaction time for tail withdrawal at dose equivalent to 1.2 mg/kg of ketorolac after 30 mins by tail flick method; assay type: functional
Summary of the method: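 Wistar rats, 100–200 g, groups of three. Tail-flick test on a […] analgesiometer with a thermal stimulus. Current set so that more than 90% of rats flick within 5–9 s, and slow responders rejected. Dose equivalent to 1.2 mg/kg given orally in 1% sodium carboxymethylcellulose suspension. %Analgesia = [1 − […]]×100, from reaction times before (T₁) and after (T₂) dosing.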

[11] = Solubility in 0.1 N NaOH; assay type: physicochemical
[12] = system: Rattus norvegicus; experiment: Antiinflammatory activity against carrageenan-induced paw edema in Wistar rat at 2.5 mg/kg, po after 2 hrs; assay type: functional; summary of the method: as §1
[13] = system: Rattus norvegicus; experiment: Antiinflammatory activity against carrageenan-induced paw edema in Wistar rat at 2.5 mg/kg, po after 6 hrs; assay type: functional; summary of the method: as §1
[14] = system: Rattus norvegicus; experiment: Gastrointestinal toxicity in Wistar rat assessed as ulcerogenic indicates at dose equivalent to 1.2 mg/kg of ketorolac orally administered for 5 days; assay type: organism-based; set-up: dose 1.2 mg/kg, route oral; settings: in vivo, po, 120 h
Summary of the method: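 Male Wistar rats, 130–150 g, groups of three including control and standard. Suspended in 2% w/v acacia and given orally at dose equivalent to 1.2 mg/kg ketorolac daily for 5 days. Rats fasted after the last dose, then decapitated. Stomach opened and washed, and lesions larger than 0.5 mm counted visually under a 2× binocular magnifier.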

[15] = chloroform/acidic buffer, pH 1.4

| Structure (SMILES) | solubility [1] | solubility [2] | K ([3]; chloroform/PBS, pH 7.4) | K [4, 15] | fraction unbound at 20 ug/ml [5] | half-life [6] [h] | half-life [7] [h] | Activity [8] [%] | Activity [9] [%] | Activity [10] [%] | K [3] | K [4] | solubility [11] | Activity [12] [%] | Activity [13] [%] | UI [14] |
| --- | --- | --- | --- | --- | --- | --- | --- | --- | --- | --- | --- | --- | --- | --- | --- | --- |
| CCOC(=O)CC(NC(=O)C1CCn2c(C(=O)c3ccccc3)ccc21)C(=O)OCC (racemic) | Insoluble | Insoluble | 18.26 | 330.12 | 0.55 | 2.13 | 0.45 | 44 | 57.72 | 54 |  |  |  |  |  |  |
| CCOC(=O)CCC(NC(=O)C1CCn2c(C(=O)c3ccccc3)ccc21)C(=O)OCC (racemic) | Insoluble | Insoluble | 18.08 | 319.5 | 0.55 | 2.13 | 0.45 | 44 | 49 | 54 |  |  |  |  |  |  |
| CCOC(=O)C(C)NC(=O)C1CCn2c(C(=O)c3ccccc3)ccc21 (racemic) | Insoluble | Insoluble | 15.61 | 256.73 | 0.811 | 2.67 | 0.987 | 27 | 43 | 26 |  |  |  |  |  |  |
| CCOC(=O)C(NC(=O)C1CCn2c(C(=O)c3ccccc3)ccc21)C(C)C (racemic) | Insoluble | Insoluble | 20 | 380.6 | 0.55 | 2.67 | 0.65 | 33 | 49 | 36 |  |  |  |  |  |  |
| CCOC(=O)C(CC(C)C)NC(=O)C1CCn2c(C(=O)c3ccccc3)ccc21 (racemic) | Insoluble | Insoluble | 23.09 | 640 | 0.55 | 2.67 | 1.02 | 27 | 43 | 26 |  |  |  |  |  |  |
| CCOC(=O)C(NC(=O)C1CCn2c(C(=O)c3ccccc3)ccc21)C(C)CC (racemic) | Insoluble | Insoluble | 23.87 | 656.8 | 0.55 | 2.13 | 0.65 | 33 | 49 | 36 |  |  |  |  |  |  |
| CCOC(=O)C(Cc1ccccc1)NC(=O)C1CCn2c(C(=O)c3ccccc3)ccc21 (racemic) | Insoluble | Insoluble | 23.18 | 504.05 | 0.55 | 2.13 | 0.45 | 44 | 49 | 54 |  |  |  |  |  |  |
| CCOC(=O)CNC(=O)C1CCn2c(C(=O)c3ccccc3)ccc21 (racemic) | Insoluble | Insoluble | 13.81 | 215.9 | 0.55 | 2.13 | 0.65 | 33 | 49 | 36 |  |  |  |  |  |  |
| CCOC(=O)CCNC(=O)C1CCn2c(C(=O)c3ccccc3)ccc21 (racemic) | Insoluble | Insoluble | 15.33 | 250.25 | 0.621 | 2.67 | 0.882 | 33 | 49 |  |  |  |  |  |  |  |
| CCOC(=O)C(Cc1c[nH]c2ccccc12)NC(=O)C1CCn2c(C(=O)c3ccccc3)ccc21 (racemic) | Insoluble | Insoluble |  |  | 0.55 | 2.98 | 0.825 | 27 | 43 | 26 | 21.42 | 429.9 |  |  |  |  |
| O=C(c1ccccc1)c1ccc2n1CCC2C(=O)O (stereo unspecified) [KETOROLAC] |  | Insoluble | 6.022 | 75.62 |  |  |  |  |  |  |  |  | Soluble | 64.24 | 54.21 | 23.2 |
